Experiments:
[1] = tested on: Mus musculus; assay: Tested for its effect on testes weight 3 days after single oral dose (10 mg/kg); assay type: functional, Testis
In short: (§1)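 CD-1 outbred Swiss albino male mice, 5 per dose, single gavage on day 0 at 10 mL/kg. Vehicle was 0.15 M acetate buffer pH 5, ethanol/Tween-20/water (3:7:90), or 1% Tween-20 in water. CO2 euthanasia 72 h later. Testes weighed and histologically scored (spermatogenic index 0–6). Values are % reduction versus the assay's vehicle control. Positive control was 30 mg/kg of the parent compound. Significance by Dunnett's one-tailed t-test, p < 0.05.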

[2] = tested on: Mus musculus; assay: tested for its effect on testes weight 3 days after single oral dose (90 mg/kg); assay type: functional, Testis
In short: (§2)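 Male CD-1 (ICR)BR outbred Swiss albino mice, 5/dose, given one oral gavage dose (10 mL/kg) on day 0 in 0.15 M acetate buffer pH 5, ethanol/Tween-20/water (3:7:90), or 1% Tween-20 in water; vehicle and positive-control groups in each assay. Killed by CO2 72 h later; testes weighed. Expressed as % reduction versus vehicle control; Dunnett's one-tailed t-test.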

[3] = tested on: Mus musculus; assay: tested for its effect on testes weight 3 days after single oral dose (30 mg/kg); assay type: functional, Testis; in short: as §2
[4] = tested on: Mus musculus; assay: tested for its effect on spermatogenic index 3 days after single oral dose (90 mg/kg); assay type: functional
In short: (§3)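 Male CD-1 (ICR)BR outbred Swiss albino mice, 5/dose, single oral gavage dose (10 mL/kg) on day 0 in acetate buffer pH 5 or Tween-20-based vehicle; killed 72 h later. Testis cross-sections scored histologically on a 0–6 spermatogenic index (Sertoli only to >100 late spermatids/tubule). Reported as % reduction versus vehicle control; Dunnett's one-tailed t-test.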

[5] = tested on: Mus musculus; assay: tested for its effect on spermatogenic index 3 days after single oral dose (30 mg/kg); assay type: functional; in short: as §3
[6] = tested on: Mus musculus; assay: Tested for its effect on spermatogenic index 3 days after single oral dose (10 mg/kg),; assay type: functional; in short: as §1
[7] = tested on: Mus musculus; assay: Tested for its effect on mouse testes weight 3 days after single oral dose (30 mg/kg); assay type: functional, Testis; in short: as §1
[8] = tested on: Mus musculus; assay: Tested for its effect on spermatogenic index 3 days after single oral dose (30 mg/kg) in mice; assay type: functional; in short: as §1
[9] = tested on: Mus musculus; assay: Tested for its effect on spermatogenic index 3 days after single oral dose (10 mg/kg) in mice; assay type: functional; in short: as §1
[10] = tested on: Mus musculus; assay: Tested for its effect on mouse testes weight 3 days after single oral dose (10 mg/kg); assay type: functional, Testis; in short: as §1
[11] = tested on: Mus musculus; assay: Tested for its effect on spermatogenic index 3 days after single oral dose (90 mg/kg) in mice; assay type: functional; in short: as §1
[12] = tested on: Mus musculus; assay: Tested for its effect on mouse testes weight 3 days after single oral dose (3 mg/kg); assay type: functional, Testis; in short: as §1
[13] = tested on: Mus musculus; assay: Tested for its effect on mouse testes weight 3 days after single oral dose (90 mg/kg); assay type: functional, Testis; in short: as §1
[14] = tested on: Mus musculus; assay: Tested for its effect on spermatogenic index 3 days after single oral dose (3 mg/kg) in mice; assay type: functional; in short: as §1

## CCN1CC[C@H]2[C@H](c3ccc(C)cc3C)c3cc(C)ccc3[C@H]2C1.Cl
[1]
  Reduction: 1%
[2]
  Reduction: 11%
[3]
  Reduction: 6%
[4]
  Reduction: 30%
[5]
  Reduction: 3%
[6]
  Reduction: 0%

## Cc1ccc([C@H]2c3cc(C)ccc3[C@H]3CN(C)CC[C@@H]23)cc1.Cl
[7]
  Reduction: 12%
[8]
  Reduction: 7%

## CCN1CC[C@H]2[C@H](c3ccc(OC)cc3)c3cc(C)ccc3[C@H]2C1.Cl
[9]
  Reduction: -6%
[10]
  Reduction: -17%
[11]
  Reduction: -5%
[12]
  Reduction: -7%
[13]
  Reduction: 5%
[14]
  Reduction: 2%

Reference: ChEMBL document CHEMBL1128250, “Structure-activity studies of 2,3,4,4a,5,9b-hexahydroindeno[1,2-c]pyridines as antispermatogenic agents for male contraception” (1995)
